High-throughput results: PubChem, several laboratories
bCat KO growth: beta-catenin-lacking colon tumor cell growth suppression; HCT116 beta-catenin knockout viability, CellTiter-Glo, 60 h; hits give low values; viability, % at 10 µM; hit rate 1.5% among 140,000; AID 818;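 active = viability at or under a set limit, the compound median less 4 SD, cut at about 6% in these data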;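 also: 0% = Hyamine 1622 control at 20 µM and 100% = untreated cell control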
HCT116 PTEN-null: growth suppressors of cells with PTEN tumor suppressor deletion; HCT116 PTEN-null viability, CellTiter-Glo, 60 h; hits give low values; hit rate 1.2% among 140,000; viability, % at 10 µM;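 active = viability at or below a set limit, 4 SD under the median of all tested compounds, cut at about 3.7% in these data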;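 also: PTEN knockout HCT116 line with beta catenin targeted HCT116 as companion control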
PMI activator: increases human mannose-6-phosphate isomerase activity | P34949 | purified human PMI, coupled resazurin fluorescence, 20 min; hits give high values; 1 = vehicle control, 0 substrate-free wells | activation factor at 20 µM | hit rate 0.005% among 190,000 | AID 1214;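 active = activation factor of 2 or more at 20 µM, relative to plate controls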
Target sequence (P34949 whole entry, looked up): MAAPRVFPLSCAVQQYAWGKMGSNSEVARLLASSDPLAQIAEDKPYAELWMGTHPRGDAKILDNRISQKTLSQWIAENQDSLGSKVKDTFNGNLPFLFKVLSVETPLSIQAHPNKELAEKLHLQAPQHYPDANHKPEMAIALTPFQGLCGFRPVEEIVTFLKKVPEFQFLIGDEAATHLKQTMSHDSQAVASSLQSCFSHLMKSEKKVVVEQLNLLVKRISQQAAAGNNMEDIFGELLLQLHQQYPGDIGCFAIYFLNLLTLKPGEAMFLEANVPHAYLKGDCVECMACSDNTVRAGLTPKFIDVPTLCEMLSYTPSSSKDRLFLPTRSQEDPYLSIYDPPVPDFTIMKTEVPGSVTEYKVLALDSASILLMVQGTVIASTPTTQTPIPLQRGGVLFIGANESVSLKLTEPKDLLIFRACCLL
PMI act satM6P: increases human PMI activity with near-saturating mannose 6-phosphate. coupled PMI enzyme assay, resazurin fluorescence, 20 min; hits give high values; 1 = untreated enzyme, 0 = substrate-free blank. activation factor at 20 µM. hit rate 0.34% among 190,000. AID 1216;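 active = activation factor of 2 or more at 20 µM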
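Test system: human phosphomannose isomerase with PGI, G6PDH, diaphorase coupling enzymes; amount: 15 ng/mL PMI; incubation: enzyme reaction with compound 20 min at room temperature; technique: resorufin fluorescence (Ex 544/Em 590 nm) from resazurin via diaphorase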
Lmaj promast: inhibitors of Leishmania major promastigote growth. Leishmania major promastigotes, resazurin fluorescence viability. inhibition, % at 10 µM. hit rate 9% among 200,000; in the data active = inhibition above about 50%;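 also: promastigotes grown with compound for 44 hours at 28 °C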
An asterisk follows results filed as active; x = not tested or not shown. This is a sample that favours compounds with a hit; in the whole collection about 9.6% have one here.

SMILES	bCat KO growth	HCT116 PTEN-null	PMI activator	PMI act satM6P	Lmaj promast
Cc1ccc(C(=O)NCCSc2ccc(Cl)cc2)cc1S(=O)(=O)Nc1ccccc1	69	60	0.9	1	97*
Cc1cc(C(=O)COC(=O)C2=NNC(=O)CC2)c(C)n1-c1ccccc1	86	80	0.9	1	-3
C/C(=N\O)c1sc(-c2ccccc2)nc1C	x	x	1.1	1.1	10
COc1ccc(CCNC(=O)C(C(=O)c2ccccc2)n2ccccc2=O)cc1OC (stereo unspecified)	97	94	1	0.9	-7
Nc1c(C(=O)NCc2ccc(F)cc2)c2nc3ccccc3nc2n1CCCN1CCOCC1	1.3*	1.0*	0.9	0.9	100*
CNC(=S)N1N=C(c2ccc(Br)cc2)CC1c1ccc(OC)cc1 (stereo unspecified)	80	77	0.8	0.9	99*
COC(=O)C(C(=O)OC)C(C[N+](=O)[O-])c1ccc(O)c(OC)c1 (stereo unspecified)	63	58	1.1	1.1	20
CN(C)CCOCCOc1ccc(Cl)cc1Br	x	x	0.8	0.9	93*
CCOC(=O)c1oc2nc(CC(C)C)c3c(c2c1N)CCC3	108	90	1	1	6
COc1ccc(CN(C)CC(=O)Nc2cc3oc4ccccc4c3cc2OC)c(OC)c1	62	65	0.9	0.9	97*
CCCOc1ccc(NC(=O)CC2C(=O)N(CC)C(=S)N2CCNC(C)=O)cc1 (stereo unspecified)	90	82	1	1	-8
O=C(NNc1c(Cl)cc(Cl)cc1Cl)c1cccc([N+](=O)[O-])c1	83	81	0.9	1	79*
COC(=O)CCN(C1CCCCC1)S(=O)(=O)c1ccc(S(=O)(=O)NC2CCCCC2)cc1	79	65	0.8	0.8	99*
CCCn1c(CNc2ccc(Br)cc2)nc2ccccc21	55	64	0.8	0.8	97*
Cc1cc(-c2cn3ccccc3n2)c(C)n1-c1ccccc1	x	x	1.1	1	30
CC(=C/c1ccccc1)/C=N/Nc1nc(N2CCOCC2)nc(N2CCOCC2)n1	86	96	0.9	1	63*
CS/C(=N\NC(N)=O)c1ccccc1	91	99	1.1	1.1	48
CC(=O)Oc1ccc(C(=O)[C@H]2[C@H]3C(=O)N(c4ccc5ccccc5c4)C(=O)[C@H]3[C@@H]3C=CC=NN32)cc1	86	83	1.6	2.1*	21
Cc1cc(-c2nnc(CCC(=O)N3CCN(Cc4cccnc4)CC3)o2)c(C)o1	x	x	1	1	2
Fc1cc(NCc2ccccc2)nc(NCc2ccccc2)n1	58	52	0.9	0.9	32
CCCCn1c(-c2ccccc2)cnc1SCC(=O)NCCc1ccc(OC)c(OC)c1	57	61	1	1	66*
O=C1Nc2ccccc2/C1=C/c1cccnc1	x	x	1	1	78*
O=C(CCC1CCCCC1)N1CCN(Cc2ccc3c(c2)OCO3)CC1	92	84	0.8	0.8	96*
CN(C)S(=O)(=O)c1cccc(C(=O)OCC(=O)NCc2ccc3c(c2)OCO3)c1	x	x	1	1	-4
CC(C)(C)/C(O)=C/c1nc2ccccc2oc1=O	x	x	1	0.8	31
SMILES	bCat KO growth	HCT116 PTEN-null	PMI activator	PMI act satM6P	Lmaj promast
Cc1[nH]c2ccccc2c1CCNC(=O)c1ccc2c(c1[N+](=O)[O-])C(=O)c1ccccc1C2=O	2.3*	11	0.8	0.5	95*
N=c1n(CCN2CCCC2)c2ccccc2n1CC(O)c1ccc(Cl)c(Cl)c1 (stereo unspecified)	x	x	1	1	100*
O=C(/C=C/c1cccc([N+](=O)[O-])c1)Nn1c(-c2ccccc2F)nc2ccccc2c1=O	91	89	1	0.9	-2
S=C(NCCc1ccccc1)NCc1cccs1	89	85	1.1	1.1	79*
O=C(NCCc1ccccc1)C1CCN(Cc2ccccc2F)CC1	105	90	0.9	1.1	71*
O=C(Cc1ccccc1)N/N=C/c1cccc([N+](=O)[O-])c1	x	x	1	1	-1
O=C(CN(C(=O)c1ccccc1Cl)C1CCCCC1)Nc1ccc(Cl)c([N+](=O)[O-])c1	44	25	1	1	80*
CCCCCCc1nc2ccccc2c(=O)n1NC(=O)c1c(O)c2c(n(CC(C)C)c1=O)CCCC2	19	21	1	1.1	54*
COc1ccc(CC(=S)N2CCOCC2)cc1	90	92	0.7	1	-2
COc1cccc(/C=N/NC(=O)Cn2nc(C)c([N+](=O)[O-])c2C)c1O	35	39	1.1	1.2	82*
COc1cccc(/C=N/NC(N)=S)c1OCc1cccc(Cl)c1	75	73	1	0.9	70*
O=[N+]([O-])c1ccc([N+](=O)[O-])c(Nc2ccc(N3CCOCC3)cc2)c1	x	x	1	1	-1
O=C(COC(=O)Cc1ccsc1)Nc1ccc(Cl)c(S(=O)(=O)N2CCOCC2)c1	91	87	0.9	0.9	-2
COC(=O)[C@@]1(Cc2ccc(OC)cc2)[C@@H]2C(=CC(=O)[C@H]2CC(=O)C(=O)N2CCCC2)CN1C(=O)c1ccccc1	1.9*	2.0*	1	1	100*
COCCNCCOCCOc1ccc(Cl)c(C)c1	88	92	0.9	1.1	100*
Cc1ccc(-n2nnnc2SCC(=O)Nc2cccc(NC(=O)c3ccco3)c2)cc1C	91	86	0.8	0.9	66*
Cc1ccc(C(=O)NC(=S)Nc2ccc(S(=O)(=O)N(C)c3ccccc3)cc2)cc1	83	97	0.9	1	-2
COc1cc(CNCCCN2CCOCC2)cc(Br)c1OCc1ccc(Cl)cc1	x	x	1.1	1.1	100*
COc1ccccc1N1CCN(S(=O)(=O)c2ccc(Br)s2)CC1	92	95	1.2	1.3	-4
CN1CCN(c2nc(N3CCN(CCO)CC3)nc3ccccc23)CC1	67	83	1	1.1	100*
COc1ccc(S(=O)(=O)Cc2ccc(C(=O)N3CCN(Cc4ccccc4)CC3)o2)cc1	91	95	0.9	1.1	99*
O=C(N/N=C/c1ccc2cccc(OCc3ccccc3)c2n1)c1ccc(Cl)cc1	75	64	1	1	68*
O=C1COc2ccc(S(=O)(=O)Nc3ccc4c(c3)OCO4)cc2N1	x	x	1	1	-3
CCOC(=O)c1cc(CC)sc1NC(=O)c1cc(OC)c(OC)c(OC)c1	89	113	0.8	0.8	2
CCC(C)NC(=O)CC(c1ccccc1)c1cc(C)ccc1O (stereo unspecified)	x	x	1	1	2
CC1(C)CC2CC(C)(CN2S(=O)(=O)c2ccc(C(=O)Nc3ccc(S(=O)(=O)N4CCOCC4)cc3)cc2)C1 (stereo unspecified)	18	20	0.7	0.9	99*
Cc1ccc(NCc2nnc(SCC(=O)N3c4ccccc4Sc4ccccc43)o2)c(C)c1	71	63	0.8	0.9	19
